Assay results: ChEMBL document CHEMBL4840308, “Design and synthesis of Mannich base-type derivatives containing imidazole and benzimidazole as lead compounds for drug discovery in Chagas Disease” (Eur J Med Chem, 2021)
The source made the active and inactive calls. The calls are words filed in the database; no cut-off is given here.

How the values were obtained:
Trypanosoma cruzi [1] = assay: Antiprotozoal activity against Trypanosoma cruzi epimastigotes assessed as inhibition of parasite growth incubated for 72 hrs followed by alamar blue addition further incubated for 24 hrs; assay type: functional, organism-based
In short: (§1)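 CL-Luc:Neon epimastigotes, 2.5 x 10^5/well in RPMI-1640, exposed 72 h at 27 C to 8-point 2:1 serial dilutions (DMSO <0.5% final); Alamar Blue […] added, 24 h further, read at 540 nm; IC50 interpolated from sigmoidal variable-slope fit; triplicates, three independent experiments.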

[2] = Selectivity index, ratio of IC50 for cytotoxicity against golden hamster BSR cells to IC50 for antiprotozoal activity against Trypanosoma cruzi epimastigotes; assay type: toxicity, cell-based; settings: read-out: Selectivity Index
In short: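 Selectivity index as ratio of BSR cell IC50 to epimastigote IC50, both from 72 h Alamar Blue assays.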

[3] = Selectivity index, ratio of cytotoxicity against golden hamster BSR cells to IC50 for antitrypanosomal activity against Trypanosoma cruzi amastigotes infected in BSR cells; assay type: toxicity, cell-based; settings: read-out: Selectivity Index
In short: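 Selectivity index as ratio of BSR cell IC50 to intracellular amastigote IC50 (72 h fluorescence read-out).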

Trypanosoma cruzi [4] = assay: Antitrypanosomal activity against Trypanosoma cruzi amastigotes infected in BSR cells assessed as inhibition of replication of intracellular amastigotes incubated for 72 hrs by fluorescence based analysis; assay type: functional, organism-based
In short: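 BSR cells (5 x 10^4/well) attached 6 h, infected overnight with CL-Luc:Neon tissue-culture trypomastigotes at MOI 10, washed 3x PBS, then drug in DMEM with 1% FBS for 72 h; fixed in 4% paraformaldehyde 30 min, fluorescence read ex 488/em 525 nm; IC50 by curve interpolation; triplicates, three experiments.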

Trypanosoma cruzi [5] = assay: Antitrypanosomal activity against Trypanosoma cruzi trypomastigotes assessed as inhibition of cellular invasion incubated for 6 hrs in high-glucose DMEM medium followed by compound washout further infected in BSR cells measured after 72 hrs by fluorescence based analysis; assay type: functional, organism-based
In short: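 Tissue-culture trypomastigotes exposed to drug dilutions 6 h at 37 C in high-glucose DMEM with 10% FBS, washed 3x PBS, used to infect BSR cells overnight; non-internalised parasites washed off, 1% FBS medium, infection run 72 h further; amastigote fluorescence (ex 488/em 525 nm) read; IC50 for invasion reduction by curve interpolation.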

[6] = Cytotoxicity against golden hamster BSR cells assessed as reduction in cell viability incubated for 72 hrs followed by alamar blue addition further incubated for 6 hrs; assay type: cell-based; settings: Mesocricetus auratus
In short: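 BSR (BHK-21 subclone) cells, 5 x 10^4/well in DMEM with 5% FBS, adhered 6 h at 37 C, 5% CO2, then given 8-point 2:1 drug dilutions for 72 h; Alamar Blue added for 6 h, absorbance 540 nm; IC50 from sigmoidal variable-slope fit; triplicates, three independent experiments.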

Trypanosoma cruzi [7] = assay: Trypanocidal activity against Trypanosoma cruzi CL-Luc-Neon amastigotes infected in BSR cells assessed as inhibition of parasite growth at 10 times IC50 incubated for 10 days measured after 10 days of compound wash out by epifluorescence microscopy analysis; assay type: functional, organism-based; settings: time 10.0 day
In short: (§2)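 BSR cells on 8-well slides or 24-well plates infected with CL-Luc:Neon trypomastigotes as in the amastigote assay, then exposed to 10 or 20 x IC50 for 10 or 20 days, compound renewed every 4 days; after removal, followed up to 30 days by light and fluorescence microscopy at 37 C, 5% CO2; three wells per treatment, 30 captures per timepoint; relapse day recorded.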

Trypanosoma cruzi [8] = assay: Trypanocidal activity against Trypanosoma cruzi CL-Luc-Neon amastigotes infected in BSR cells assessed as inhibition of parasite growth at 10 times IC50 incubated for 20 days measured after 10 days of compound wash out by epifluorescence microscopy analysis; assay type: functional, organism-based; settings: time 20.0 day; in short: as §2
[9] = Selectivity index, ratio of cytotoxicity against golden hamster BSR cells to IC50 for antitrypanosomal activity against Trypanosoma cruzi trypomastigotes; assay type: toxicity, cell-based; settings: read-out: Selectivity Index
In short: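 Selectivity index as ratio of BSR cell IC50 to trypomastigote invasion IC50 (6 h pre-exposure, fluorescence read-out).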

Trypanosoma cruzi [10] = assay: Antitrypanosomal activity against Trypanosoma cruzi trymastigotes assessed as blockage of trypomastigote infectivity at >50 uM incubated for 6 hrs followed by compound washout further infected in BSR cells for 18 hrs measured after 120 hrs post infection by inverted fluorescence microscope analysis; assay type: functional, organism-based; settings: dose microM >50, time 6.0 hrs
In short: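 Trypomastigotes held 6 h in serial drug concentrations, washed 3x PBS, then infect BSR cells at 10:1 trypomastigote:cell for 18 h; at 120 h post-infection, amastigote replication inspected by inverted epifluorescence microscopy (30 images per treatment, DAPI-stained host nuclei) to find the concentration preventing productive infection.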

Trypanosoma cruzi [11] = assay: Trypanocidal activity against Trypanosoma cruzi trypomastigotes assessed as inhibition of parasite growth by alamar blue staining based fluorescence analysis; assay type: functional, organism-based
Trypanosoma cruzi [12] = assay: Trypanocidal activity against Trypanosoma cruzi epimastigotes assessed as fold decrease in benznidazole IC50 by alamar blue staining based fluorescence analysis relative to control; assay type: functional; design: scale not given: the % may be the effect or the level left
In short: (§3)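 Benznidazole IC50 redetermined by Alamar Blue or fluorescence read-outs under each stage's standard seeding conditions in the presence of the partner drug at its IC50; combination index by isobologram method (Ci <1 synergy, =1 additive, >1 antagonism); triplicate per plate, repeated at least twice.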

Trypanosoma cruzi [13] = assay: Synergistic trypanocidal activity against Trypanosoma cruzi epimastigotes assessed as combination index at IC50 in presence of benznidazole by alamar blue staining based fluorescence analysis; assay type: functional; in short: as §3
Trypanosoma cruzi [14] = assay: Trypanocidal activity against Trypanosoma cruzi trypomastigotes assessed as fold decrease in benznidazole IC50 by alamar blue staining based fluorescence analysis relative to control; assay type: functional; in short: as §3
Trypanosoma cruzi [15] = assay: Synergistic trypanocidal activity against Trypanosoma cruzi trypomastigotes assessed as combination index at IC50 in presence of benznidazole by alamar blue staining based fluorescence analysis; assay type: functional; in short: as §3
Trypanosoma cruzi [16] = assay: Trypanocidal activity against Trypanosoma cruzi amastigotes assessed as inhibition of parasite growth by alamar blue staining based fluorescence analysis; assay type: functional, organism-based
Trypanosoma cruzi [17] = assay: Synergistic trypanocidal activity against Trypanosoma cruzi amastigotes assessed as combination index at IC50 in presence of benznidazole by alamar blue staining based fluorescence analysis; assay type: functional; in short: as §3
Trypanosoma cruzi [18] = assay: Trypanocidal activity against Trypanosoma cruzi CL-Luc-Neon amastigotes infected in BSR cells assessed as inhibition of parasite growth at 20 times IC50 incubated for 20 days measured after 10 days of compound wash out by epifluorescence microscopy analysis; assay type: functional, organism-based; settings: time 20.0 day; in short: as §2
[19] = Genotoxicity in human TK6 cells assessed as decrease in cell proliferation at 40 uM incubated for 3 hrs by comet assay relative to control; assay type: cell-based; design: scale not given: the % may be the effect or the level left; settings: tk6, 3 h
In short: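 TK-6 cells (6 x 10^5 in 1 mL RPMI 1640 with 10% FBS) treated 3 h, washed, cultured 48 h at 37 C, 5% CO2 with agitation, counted at 24 and 48 h; relative suspension growth = TSG treated/TSG control as percentage; three independent experiments.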

Trypanosoma cruzi [20] = assay: Antiprotozoal activity against Trypanosoma cruzi epimastigotes assessed as decrease in parasitemia by measuring change in fluorescence intensity at >2.5 uM measured after 3 days by flourescence based analysis; assay type: functional, organism-based; settings: dose microM >2.5, time 3.0 day
Trypanosoma cruzi [21] = assay: Trypanocidal activity against Trypanosoma cruzi epimastigotes assessed as inhibition of parasite growth by alamar blue staining based fluorescence analysis; assay type: functional, organism-based; in short: as §1
Trypanosoma cruzi [22] = assay: Trypanocidal activity against Trypanosoma cruzi CL-Luc-Neon amastigotes infected in BSR cells assessed as inhibition of parasite growth at 20 times IC50 incubated for 20 days measured after 30 days of compound wash out by epifluorescence microscopy analysis; assay type: functional, organism-based; settings: time 20.0 day; in short: as §2
[23] = Genotoxicity in human TK6 cells assessed as decrease in cell proliferation at 20 uM incubated for 3 hrs by comet assay; assay type: cell-based; settings: tk6, 3 h
In short: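 TK-6 human lymphoblastoid cells (6 x 10^5 in 1 mL culture medium) exposed 3 h, washed three times, then grown 48 h in fresh medium at 37 C, 5% CO2 with agitation, and counted at 24 h (to adjust density) and at 48 h. Relative suspension growth is total suspension growth (48 h count / pre-treatment count) as % of untreated control. Triplicates, three independent experiments.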

Trypanosoma cruzi [24] = assay: Antitrypanosomal activity against Trypanosoma cruzi trymastigotes assessed as blockage of trypomastigote infectivity at >100 uM incubated for 6 hrs followed by compound washout further infected in BSR cells for 18 hrs measured after 5 days post infection by inverted fluorescence microscope analysis; settings: dose microM >100, time 6.0 hrs

| IC50 (Trypanosoma cruzi [1]) | IC50 (Trypanosoma cruzi [4]) | IC50 (Trypanosoma cruzi [5]) | Structure (SMILES) | selectivity ratio [2] | selectivity ratio [3] | IC50 [6] | selectivity ratio [9] | other results |
| --- | --- | --- | --- | --- | --- | --- | --- | --- |
| 21.6 µM | 12.2 µM | 23 µM | O=C(CCn1ccnc1)c1cccc([N+](=O)[O-])c1 | 8 | 15 | 177 µM | 8 | Activity (Trypanosoma cruzi [7]): inactive; Activity (Trypanosoma cruzi [8]): inactive |
| 23.3 µM | – | – | O=C(CCn1ccnc1)c1ccc(Cl)c(F)c1 | 6 | – | 135 µM | – | – |
| 2.2 µM | 3.3 µM | 9.1 µM | COc1ccc(C(=O)CCn2ccnc2[N+](=O)[O-])cc1 | 43 | 28 | 84.7 µM | 9 | Activity (Trypanosoma cruzi [10]): Active; IC50 (Trypanosoma cruzi [11]): 5.4 µM; Activity (Trypanosoma cruzi [12]): 70%; CI (Trypanosoma cruzi [13]): 0.33; fold change (FC) (Trypanosoma cruzi [14]): 4; CI (Trypanosoma cruzi [15]): 0.21; IC50 (Trypanosoma cruzi [16]): 400 nM; CI (Trypanosoma cruzi [17]): 0.81; Activity (Trypanosoma cruzi [18]): Active; Activity [19]: 45%; Activity (Trypanosoma cruzi [20]): Active; IC50 (Trypanosoma cruzi [21]): 1200 nM; Activity (Trypanosoma cruzi [22]): Active |
| 21.4 µM | – | – | Cc1ccccc1C(=O)CCn1ccnc1 | 7 | – | 145 µM | – | – |
| 12.9 µM | 9.1 µM | – | O=C(CCn1ccnc1)c1ccc([N+](=O)[O-])cc1 | 7 | 10 | 93.9 µM | – | – |
| 24.8 µM | – | – | O=C(CCn1cnc2ccccc21)C12CC3CC(CC(C3)C1)C2 | 3 | – | 67.6 µM | – | – |
| – | – | – | COS(C)(=O)=O [METHANESULFONIC ACID METHYL ESTER] | – | – | – | – | Activity [23]: Toxic |
| 11.1 µM | – | – | COc1cc(OC)cc(C(=O)CCn2cnc3ccccc32)c1 | 6 | – | 70.1 µM | – | – |
| 7.4 µM | 6.1 µM | 16.6 µM | O=C(CCn1ccnc1)c1ccc(F)c2ccccc12 | 10 | 12 | 72.2 µM | 4 | Activity (Trypanosoma cruzi [7]): inactive; Activity (Trypanosoma cruzi [8]): inactive |
| – | 0.5 µM | 22.4 µM | O=C(Cn1ccnc1[N+](=O)[O-])NCc1ccccc1 [BENZNIDAZOLE] | 67 | 504 | 267 µM | 12 | Activity (Trypanosoma cruzi [24]): inactive; Activity (Trypanosoma cruzi [18]): Active; Activity (Trypanosoma cruzi [20]): Active; Activity (Trypanosoma cruzi [22]): Active |
